Laboratory results: ChEMBL document CHEMBL1124231, “Structure-activity relationships among analogues of pemedolac, cis-1-ethyl-1,3,4,9-tetrahydro-4-(phenylmethyl)pyrano[3,4-b]indo le-1-a cetic acid, a potent analgesic agent” (J Med Chem, 1988)
pIC50: −log10 of the molar value.

What was measured:
[1] = Inhibitory activity against prostaglandin biosynthesis in stimulated chondrocyte cell culture; assay type: functional
Rattus norvegicus [2] = assay: Inhibition against adjuvant-induced paw edema at a dose of 25 mg/kg in male Sprague-Dawley rats.; assay type: functional
Summary of the method: (§1)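 Male Sprague-Dawley rats (180–200 g), left hindpaw injected intradermally with 0.1 mL Freund's complete adjuvant. Compound or vehicle given by gastric gavage just before FCA (day 0) and at 24 and 48 h. Paw volume read by plethysmometer before FCA and on day 3. Edema is the day 0 to day 3 volume difference, averaged per group.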

Mus musculus [3] = assay: Inhibition against writhing induced by Phenylbenzoquinone in male swiss albino mice at 25 mg/kg; assay type: functional
Summary of the method: (§2)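 Mice in groups of 10, fasted overnight, dosed by gastric gavage with compound or vehicle (0.5% Tween 80 in distilled water). PBQ given ip 1 h later (0.15 mL of 0.02% per 10 g body weight). Writhes counted per mouse over the following 15 min. […] Benzylamine salts dosed as free acid.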

Mus musculus [4] = species: Mus musculus; assay: Inhibition against writhing induced by Phenylbenzoquinone in male swiss albino mice; assay type: functional; summary of the method: as §2
[5] = Partition coefficient (logP); assay type: physicochemical; details: octanol/water
Summary of the method: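 Calculated by computer program, not measured experimentally.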

Mus musculus [6] = assay: Inhibition against writhing induced by Phenylbenzoquinone in male swiss albino mice at 10 mg/kg; assay type: functional; summary of the method: as §2
Mus musculus [7] = assay: Inhibition against writhing induced by Phenylbenzoquinone in male swiss albino mice; at 25 mg/kg; assay type: functional; summary of the method: as §2
Mus musculus [8] = assay: Inhibition against writhing induced by Phenylbenzoquinone in male swiss albino mice at 200 mg/kg; assay type: functional; summary of the method: as §2
Rattus norvegicus [9] = assay: Inhibition against adjuvant-induced paw edema at a dose of 25 mg/kg in Male Sprague-Dawley rats; assay type: functional; summary of the method: as §1

| Compound | pIC50 [1] | inhibition in vivo at 25 mg/kg (Rattus norvegicus [2]) | inhibition in vivo at 25 mg/kg (Mus musculus [3]) | ED50 (Mus musculus [4]) | logP [5] | other results |
| --- | --- | --- | --- | --- | --- | --- |
| C=CC[C@@H]1COC(CC)(CC(=O)O)c2[nH]c3c(C)cccc3c21 (stereo not given in full) | < 5.00 | 31% | 15% | – | – | – |
| CCc1cccc2c3c([nH]c12)C(CC)(CC(=O)O)CC[C@H]3Cc1ccccc1 (stereo not given in full) | – | 6% | 15% | – | – | – |
| C=CC[C@@H]1COC(CC)(CC(=O)O)c2[nH]c3c(CCC)cccc3c21 (stereo not given in full) | – | 36% | 2% | – | – | – |
| C=CC[C@H]1COC(CC)(CC(=O)O)c2[nH]c3c(CC)cccc3c21 (stereo not given in full) | 6.52 | – | – | 6.2 mg/kg | 4.5 | – |
| CCc1cccc2c3c([nH]c12)C(CC)(CC(=O)O)CC[C@@H]3Cc1ccccc1 (stereo not given in full) | – | 38% | – | 22.3 mg/kg | 7.4 | – |
| CCc1cccc2c3c([nH]c12)C(CC)(CC(=O)O)CC[C@@H]3c1ccccc1 (stereo not given in full) | – | 12% | 17% | – | – | – |
| C=CC[C@H]1COC(CC)(CC(=O)O)c2[nH]c3c(CCC)cccc3c21 (stereo not given in full) | – | 32% | – | 9.5 mg/kg | – | – |
| C=CC[C@H]1CC[C@](CC)(CC(=O)O)c2[nH]c3c(CC)cccc3c21 | 5.40 | 0% | 5% | – | – | – |
| CCC1(CC(=O)O)CC[C@H](Cc2ccccc2)c2c1[nH]c1c(C)cccc21 (stereo not given in full) | – | 43% | – | 3.4 mg/kg | 6.9 | – |
| C=CCC[C@H]1CCC(CC)(CC(=O)O)c2[nH]c3c(CC)cccc3c21 (stereo not given in full) | – | 43% | 2% | – | – | – |
| CCc1cccc2c3c([nH]c12)C(CC)(CC(=O)O)CCC3 (stereo not given) | 7.70 | – | – | – | 5.3 | – |
| CCC[C@H]1CCC(CC)(CC(=O)O)c2[nH]c3c(CC)cccc3c21 (stereo not given in full) | – | – | 15% | – | – | – |
| C=CC[C@H]1CCC(CC)(CC(=O)O)c2[nH]c3c(CC)cccc3c21 (stereo not given in full) | 7.82 | 44% | – | 10.6 mg/kg | 6.3 | – |
| CCC1(CC(=O)O)CC[C@@H](Cc2ccccc2)c2c1[nH]c1c(C)cccc21 (stereo not given in full) | – | 24% | – | – | – | inhibition in vivo at 10 mg/kg (Mus musculus [6]): 5% |
| C=CC[C@H]1CCC(CC)(CC(=O)O)c2[nH]c3ccccc3c21 (stereo not given in full) | 7.30 | – | – | 19.6 mg/kg | 5.2 | – |
| CCC1(CC(=O)O)OC[C@@H](Cc2ccccc2)c2c1[nH]c1c(C)cccc21 (stereo not given in full) | – | 40% | 11% | – | – | – |
| C=CC[C@H]1CCC(CC)(CC(=O)O)c2[nH]c3c(C)cccc3c21 (stereo not given in full) | 7.30 | – | – | 8.3 mg/kg | 5.8 | – |
| CCC1(CC(=O)O)OC[C@H](CCc2ccccc2)c2c1[nH]c1ccccc21 (stereo not given in full) | – | 0% | – | – | – | inhibition in vivo at 25 mg/kg (Mus musculus [7]): 0% |
| CCc1cccc2c3c([nH]c12)C(CC)(CC(=O)O)CC[C@H]3c1ccccc1 (stereo not given in full) | – | 37% | 28% | – | – | – |

| Compound | pIC50 [1] | inhibition in vivo at 25 mg/kg (Rattus norvegicus [2]) | inhibition in vivo at 25 mg/kg (Mus musculus [3]) | ED50 (Mus musculus [4]) | logP [5] | other results |
| --- | --- | --- | --- | --- | --- | --- |
| C=CCC[C@@H]1CCC(CC)(CC(=O)O)c2[nH]c3c(CC)cccc3c21 (stereo not given in full) | – | 16% | 0% | – | – | – |
| C=CC[C@H]1CCC(CC)(CC(=O)O)c2[nH]c3c(CCC)cccc3c21 (stereo not given in full) | – | 39% | – | 28.7 mg/kg | 6.9 | – |
| C=CC[C@@H]1COC(CC)(CC(=O)O)c2[nH]c3c(CC)cccc3c21 (stereo not given in full) | – | 55% | 33% | – | – | – |
| C=C[C@@H]1CCC(CC)(CC(=O)O)c2[nH]c3c(CC)cccc3c21 (stereo not given in full) | – | 62% | 0% | – | – | – |
| C=CC[C@H]1CC[C@@](CC)(CC(=O)O)c2[nH]c3c(CC)cccc3c21 | 7.82 | 54% | 94% | – | – | – |
| C=CC[C@@H]1COC(CC)(CC(=O)O)c2[nH]c3ccccc3c21 (stereo not given in full) | < 5.00 | 30% | 25% | – | – | – |
| CCC1(CC(=O)O)OC[C@@H](CCc2ccccc2)c2c1[nH]c1ccccc21 (stereo not given in full) | – | 20% | – | – | – | inhibition in vivo at 25 mg/kg (Mus musculus [7]): 0% |
| CCC1(CC(=O)O)CC[C@H](Cc2ccccc2)c2c1[nH]c1ccccc21 (stereo not given in full) | 7.96 | 49% | – | 1.2 mg/kg | 6.2 | – |
| C=CC[C@@H]1CCC(CC)(CC(=O)O)c2[nH]c3c(CC)cccc3c21 (stereo not given in full) | – | 35% | – | – | – | inhibition in vivo at 200 mg/kg (Mus musculus [8]): 23% |
| C=CC[C@H]1COC(CC)(CC(=O)O)c2[nH]c3ccccc3c21 (stereo not given in full) | 6.92 | – | 21% | – | 3.3 | inhibition in vivo at 25 mg/kg (Rattus norvegicus [9]): 46% |
| CCc1cccc2c3c([nH]c12)C(CC)(CC(=O)O)OC[C@@H]3Cc1ccccc1 (stereo not given in full) | – | 15% | – | – | 5.6 | – |
| CCC1(CC(=O)O)CC[C@@H](Cc2ccccc2)c2c1[nH]c1ccccc21 (stereo not given in full) | – | 42% | 4% | – | – | – |
| CCC1(CC(=O)O)OC[C@H](Cc2ccccc2)c2c1[nH]c1c(C)cccc21 (stereo not given in full) | – | 47% | – | 4.7 mg/kg | 5 | – |
| CCc1cccc2c3c([nH]c12)C(CC)(CC(=O)O)CC[C@@H]3CC1CC1 (stereo not given in full) | – | 19% | 0% | – | – | – |
| C=CC[C@H]1COC(CC)(CC(=O)O)c2[nH]c3c(C)cccc3c21 (stereo not given in full) | 6.70 | 54% | 10% | – | 4 | – |
| C=C[C@H]1CCC(CC)(CC(=O)O)c2[nH]c3c(CC)cccc3c21 (stereo not given in full) | – | 30% | 21% | – | – | – |
| CCC1(CC(=O)O)OC[C@H](Cc2ccccc2)c2c1[nH]c1ccccc21 (single isomer, unassigned) [DEXPEMEDOLAC] | 7.64 | 37% | – | 2 mg/kg | 4.4 | – |
| CCc1cccc2c3c([nH]c12)C(CC)(CC(=O)O)OCC3 (stereo not given) [ETODOLAC] | 7.64 | – | – | – | – | – |
| COc1ccc2c(c1)c(CC(=O)O)c(C)n2C(=O)c1ccc(Cl)cc1 [INDOMETHACIN] | 7.96 | – | – | 1.5 mg/kg | – | – |
